Measured values reported in ChEMBL document CHEMBL1124344, “5-Piperazinylalkyl-2(3H)-oxazolones with neuroleptic activity” (J Med Chem, 1989).

Experiments:
Rattus norvegicus [1] = test: Antagonistic activity against amphetamine-induced stereotypy, after 5 hour of peroral administration in rats at a dose of 20 mg/kg; conditions: po, read-out: Inhibition
Mus musculus [2] = test: Inhibitory activity against tremorine-induced salivation, after 1 hour of peroral administration in mouse; type: functional; conditions: po
How it was run: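 Male mice fasted overnight, dosed orally with arabic gum suspension (10 mL/kg) 1 or 5 h before test, vehicle controls included. Tremorine 20 mg/kg ip given 1 h after compounds; central (tremor) and peripheral (salivation) parasympathetic signs recorded. ED50 = dose protecting 50% of animals, by probit analysis.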

Rattus norvegicus [3] = test: Antagonistic activity against apomorphine-induced stereotypy, after 5 hour of peroral administration in rats at a dose of 80 mg/kg; conditions: po, read-out: Inhibition
Rattus norvegicus [4] = test: Inhibition against conditioned avoidance response, after 5 hour of peroral administration in rats at a dose of 20 mg/kg; conditions: po, read-out: Inhibition
Mus musculus [5] = test: Inhibitory activity against tremorine-induced tremors, after 5 hour of peroral administration in mouse; type: functional; conditions: po
Mus musculus [6] = test: Activity of inclined screen in mouse, after 1 hour of peroral administration in mouse; type: functional
How it was run: (§1)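 Male mice placed for 1 h on a wire screen inclined 60°, just after oral dosing and 4 h later; ataxic or relaxed mice slide off. Fasted overnight, 10 per dose, vehicle controls. Compounds weighed as bases, suspended in arabic gum, 10 mL/kg orally; ED50 by Finney probit analysis.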

Rattus norvegicus [7] = test: Body weight gain, after 1 hour of peroral administration in rats; type: functional; conditions: po
How it was run: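 Female rats (250–280 g), individually caged, on 22-h food deprivation with pellets 10–12 a.m.; weighed before and after eating. After 30–40 days training, oral drug given 1 h before the 2-h feeding. Weight gain expressed as percent of the two preceding control days; ED50 is the dose giving 50% reduction.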

Mus musculus [8] = test: Anticonvulsant activity against pentylenetetrazole-induced convulsions, after 5 hour of peroral administration in mouse at a dose of 40 mg/kg; type: functional; conditions: route oral
How it was run: (§2)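 Male mice dosed orally (arabic gum, 10 mL/kg) 1 or 5 h before challenge with tryptamine 100 mg/kg iv, pentylenetetrazol 110 mg/kg ip, or maximal electroshock. Protection means no bilateral forepaw clonic seizures and head twitches (tryptamine) or no tonic hind-limb extension (others). ED50 protects 50% of mice.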

Mus musculus [9] = test: Anticonvulsant activity against electroshock-induced convulsions, after 1 hour of peroral administration in mouse at a dose of 26 mg/kg; type: functional; conditions: route oral; how it was run: as §2
Rattus norvegicus [10] = test: Antagonistic activity against apomorphine-induced stereotypy, after 1 hour of peroral administration in rats at a dose of 80 mg/kg; conditions: po, read-out: Inhibition
Mus musculus [11] = test: Inhibition of spontaneous motor activity in mouse, by administering perorally; type: functional; conditions: po
How it was run: (§3)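 Mice fasted overnight, then dosed orally with compound (weighed as base) suspended in arabic gum, 10 mL/kg, with vehicle controls; 1 h pretreatment for screening tests, 1 or 5 h for others. Groups of five; locomotor activity counted 10 min in photocell activity cage, at least two groups per dose. ED50 = dose giving 50% inhibition versus controls, by probit analysis.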

Mus musculus [12] = test: Inhibition of spontaneous motor activity, after 5 hour of peroral administration in mouse; type: functional; conditions: po; how it was run: as §3
Mus musculus [13] = test: Effect on skeletal muscle tone, after 5 hour of peroral administration in mouse; type: functional; conditions: Muscle tissue, po
How it was run: (§4)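 Male mice were placed for 1 h on a 60° inclined wire screen just after dosing and 4 h later. In a second test, trained mice hung by the forepaws from a horizontal 1.8 mm wire 15 cm up; normal mice touch it with a hind paw within 2 s and stay ≥1 min. ED50 is the dose making 50% fall. Dosing was oral in gum arabic suspension at 10 mL/kg after an overnight fast.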

Rattus norvegicus [14] = test: Activity to evoke catalepsy, after 1 hour of peroral administration in rats; type: functional; conditions: po
How it was run: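 Rats fasted overnight and given oral doses in arabic gum suspension (10 mL/kg), 1 h before screening or 1 and 5 h before profile testing. Forelegs placed on a horizontal bar 7 cm high, three times at 5-min intervals. Immobility of at least 15 s counts as catalepsy. ED50 is the dose giving catalepsy in 50% of rats, by probit analysis. Parenthetical entries give the maximal dose and percent activity.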

Rattus norvegicus [15] = test: Antagonistic activity against amphetamine-induced stereotypy, after 1 hour of peroral administration in rats at a dose of 20 mg/kg; conditions: po, read-out: Inhibition
Mus musculus [16] = test: Contractile activity in skeletal muscles, after 1 hour of peroral administration in mouse; type: functional; conditions: Muscle tissue, po; how it was run: as §4
Mus musculus [17] = test: Inhibitory activity against tremorine-induced tremors, after 1 hour of peroral administration in mouse; type: functional; conditions: po
How it was run: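 Male mice given oral drug, then tremorine 20 mg/kg ip 1 h later; central tremor and peripheral salivation recorded. ED50 is the dose protecting 50% of animals from tremorine effects, by probit analysis.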

Mus musculus [18] = test: Anticonvulsant activity against tryptamine-induced convulsions, after 5 hour of peroral administration in mouse at a dose of 40 mg/kg; type: functional; conditions: route oral; how it was run: as §2
Rattus norvegicus [19] = species: Rattus norvegicus; test: animal or person; conditions: po, read-out: Inhibition
Mus musculus [20] = test: Inhibition against apomorphine-induced climbing, after 1 hour of peroral administration in mouse; type: functional; conditions: po
How it was run: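 Mice were dosed orally (gum arabic suspension, 10 mL/kg, fasted), then given apomorphine 1 mg/kg sc and placed in cylindrical cages with vertical metal bars. Climbing was scored 0 for four paws on the floor, 1 for forefeet on the wall, 2 for four paws on the wall. ED50 is the dose halving the control score.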

Mus musculus [21] = test: Antagonistic activity against amphetamine-induced Hypermobility in mouse by administering perorally; type: functional; conditions: po
How it was run: (§5)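 Male mice in groups of five, fasted overnight, given oral drug in arabic gum suspension (10 mL/kg) 1 or 5 h ahead. Amphetamine 4 mg/kg ip given 30 min after drug. Ten minutes later locomotion is recorded for 15 min in a photocell actophotometer. ED50 is 50% reduction versus control hypermotility, by probit analysis. Parenthetical entries give the maximal dose and percent activity.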

Mus musculus [22] = test: Contractile activity in skeletal muscles, after 5 hour of peroral administration in mouse at a dose of 40 mg/kg; type: functional; conditions: Muscle tissue, route oral
How it was run: (§6)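 Male mice suspended by forepaws from a 1.8-mm wire stretched 15 cm above a plane. Trained normal mice touch the wire with a hind paw within 2 s (traction) and hang at least 1 min (suspension). Oral dosing 1 or 5 h before. ED50 is the dose making 50% of mice fall without traction and suspension.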

Mus musculus [23] = test: Antagonistic activity against amphetamine-induced hypermotility, after 5 hour of peroral administration in mouse; type: functional; conditions: po; how it was run: as §5
Rattus norvegicus [24] = test: Antagonistic activity against apomorphine-induced stereotypy in rats, by administering perorally at a dose of 80 mg/kg; conditions: po, read-out: Inhibition
Mus musculus [25] = test: Anticonvulsant activity against pentylenetetrazole-induced convulsions, after 1 hour of peroral administration in mouse at a dose of 40 mg/kg; type: functional; conditions: route oral; how it was run: as §2
Mus musculus [26] = test: Suppression of aggressive behavior, after 1 hour of peroral administration in mouse; type: functional; conditions: po
How it was run: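 Male mice made aggressive by isolation in individual black cages for about 1 month plus weekly testosterone cyclopentylpropionate 250 mg/kg sc; pairs preselected for attack on a nonisolated male within 15 min. Oral dosing (arabic gum, 10 mL/kg) 1 or 5 h before test, overnight fast. ED50 = dose suppressing aggression in 50% of animals, probit analysis.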

Mus musculus [27] = test: Antagonistic activity against amphetamine-induced hypermotility, after 1 hour of peroral administration in mouse; type: functional; conditions: po; how it was run: as §5
Rattus norvegicus [28] = test: Inhibition against conditioned avoidance response, after 1 hour of peroral administration in rats; type: functional; conditions: po
How it was run: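 Male rats were trained in a shuttle box to avoid grid-floor shock by crossing compartments during a warning period. Dosing was oral as a gum arabic suspension at 10 mL/kg after an overnight fast. Percent inhibition was computed against a pretraining test. ED50 is the dose giving 50% inhibition.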

Mus musculus [29] = test: Anticonvulsant activity against tryptamine-induced convulsions, after 1 hour of peroral administration in mouse; type: functional; conditions: po
How it was run: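 Compounds were dosed as bases suspended in arabic gum at 10 mL/kg orally, after an overnight fast, with vehicle controls. Protection meant no bilateral forepaw clonic seizures or head twitches (tryptamine), or no tonic hind-limb extension (the other two). ED50 is the dose protecting 50%, by probit analysis.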

Mus musculus [30] = test: Suppression of aggressive behavior, after 5 hour of peroral administration in mouse at a dose of 10 mg/kg; type: functional; conditions: route oral
How it was run: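 Male mice made aggressive by about 1 month of isolation in individual black cages plus weekly testosterone cyclopentylpropionate 250 mg/kg sc. Pairs preselected for aggressiveness shortly before oral dosing 1 or 5 h beforehand; attack on a nonisolated male within 15 min scored. ED50 is the dose suppressing aggression in 50% of animals.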

Mus musculus [31] = test: Inhibition of spontaneous motor activity, after 1 hour of peroral administration in mouse; type: functional; conditions: po; how it was run: as §3
Mus musculus [32] = test: Activity of inclined screen in mouse, after 5 hour of peroral administration in mouse; type: functional; how it was run: as §1
Mus musculus [33] = test: Potentiation against pentobarbital-induced sleeping, after 1 hour of peroral administration in mouse; type: functional; conditions: po
How it was run: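 Female mice fasted overnight, dosed orally 1 or 5 h beforehand as arabic gum suspension, 10 mL/kg, with vehicle controls. Subhypnotic pentobarbital 10 mg/kg iv; 3 min later placed on back, effect scored as complete loss of righting reflex for at least 15 s. ED50 = dose producing this in 50% of mice, probit analysis.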

[34] = Lethal dose in mice (LD50) following i.p. dosing; type: toxicity, organism-based; conditions: mouse, in vivo, ip
How it was run: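 Acute toxicity tested in mice by the intraperitoneal route. LD50 is the dose killing 50% of treated mice, computed by Finney probit analysis; values are approximate.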

Mus musculus [35] = test: Effect on skeletal muscle tone, after 1 hour of peroral administration in mouse; type: functional; conditions: Muscle tissue, po; how it was run: as §6

Work on `CN1CCN(C2=Nc3cc(Cl)ccc3Nc3ccccc32)CC1` [CLOZAPINE] yielded an inhibition in vivo at 20 mg/kg (Rattus norvegicus [1]) of 0%, an ED50 (Mus musculus [2]) of 6.9 mg/kg and an inhibition in vivo at 80 mg/kg (Rattus norvegicus [3]) of 0%. It also gave an inhibition in vivo at 20 mg/kg (Rattus norvegicus [4]) of 0%, an ED50 (Mus musculus [5]) of 30 mg/kg and an ED50 (Mus musculus [6]) of 9.3 mg/kg. For the same molecule, the ED50 (Rattus norvegicus [7]) was 8 mg/kg, the inhibition in vivo at 40 mg/kg (Mus musculus [8]) was 0% and the inhibition in vivo at 26 mg/kg (Mus musculus [9]) was 37%. It also gave an inhibition in vivo at 80 mg/kg (Rattus norvegicus [10]) of 30%, an ED50 (Mus musculus [11]) of 4.2 mg/kg and an ED50 (Mus musculus [12]) of 23 mg/kg. The ED50 (Mus musculus [13]) was 30 mg/kg, the ED50 (Rattus norvegicus [14]) was 34 mg/kg and the inhibition in vivo at 20 mg/kg (Rattus norvegicus [15]) was 20%. For the same molecule, the ED50 (Mus musculus [16]) was 40 mg/kg, the ED50 (Mus musculus [17]) was 30 mg/kg and the inhibition in vivo at 40 mg/kg (Mus musculus [18]) was 0%. For the same molecule, the inhibition in vivo at 26 mg/kg (Rattus norvegicus [19]) was 37%, the ED50 (Mus musculus [20]) was 12 mg/kg and the ED50 (Mus musculus [21]) was 4.5 mg/kg. It also gave an inhibition in vivo at 40 mg/kg (Mus musculus [22]) of 10%, an ED50 (Mus musculus [23]) of 20.1 mg/kg and an inhibition in vivo at 80 mg/kg (Rattus norvegicus [24]) of 30%. For the same molecule, the inhibition in vivo at 40 mg/kg (Mus musculus [25]) was 0%, the ED50 (Mus musculus [26]) was 3.5 mg/kg and the ED50 (Mus musculus [27]) was 4.5 mg/kg. For the same molecule, the ED50 (Rattus norvegicus [28]) was 8.6 mg/kg, the ED50 (Mus musculus [29]) was 10.3 mg/kg and the inhibition in vivo at 10 mg/kg (Mus musculus [30]) was 0%. It also gave an ED50 (Mus musculus [31]) of 4.2 mg/kg, an ED50 (Mus musculus [32]) of 18.8 mg/kg and an ED50 (Mus musculus [33]) of 6.6 mg/kg. It also gave an LD50 [34] of 100 mg/kg and an ED50 (Mus musculus [35]) of 9.2 mg/kg.
